Results on four compounds are retold here after ChEMBL document CHEMBL4177764 (J Med Chem, 2018).

The structures appear in SMILES notation. Calls of active or inactive are those of the source. The rule behind the calls is not given here.

The subject of experiment [1] is SH-SY5Y. Kind of experiment: Antiproliferative activity against human SH-SY5Y cells after 72 hrs in presence of ABCB1 inhibitor tariquidar by CellTiter-Glo luminescent cell viability assay. The class given is functional, cell-based. On the technique in general: ATP-based viability assays read luminescence as a measure of living cells.
The subject of experiment [2] is SH-SY5Y. Kind of experiment: Antiproliferative activity against human SH-SY5Y cells after 72 hrs by CellTiter-Glo luminescent cell viability assay. The class given is functional, cell-based.
Another experiment has as its system KARPAS-299. Kind of experiment: Antiproliferative activity against human KARPAS299 cells after 72 hrs by CellTiter-Glo luminescent cell viability assay. The class given is functional, cell-based.
The species named for experiment [3] is Homo sapiens. Briefly: Antiproliferative activity against human CHLA20 cells after 72 hrs in presence of ABCB1 inhibitor tariquidar by CellTiter-Glo luminescent cell viability assay. The class given is functional, cell-based.
Another experiment relates to SU-DHL-1. Kind of experiment: Antiproliferative activity against human SU-DHL1 cells after 72 hrs by CellTiter-Glo luminescent cell viability assay. The class given is functional, cell-based.
The next experiment concerns NCI-H3122. Briefly: Antiproliferative activity against human NCI-H3122 cells after 72 hrs by CellTiter-Glo luminescent cell viability assay. The class given is functional, cell-based.
The species named for experiment [4] is Homo sapiens. Kind of experiment: Antiproliferative activity against human CHLA20 cells after 72 hrs by CellTiter-Glo luminescent cell viability assay. The class given is functional, cell-based.
The target of experiment [5] is Signal transducer and activator of transcription 3 (Homo sapiens) (UniProt P40763). Briefly: Inhibition of STAT3 phosphorylation at Y705 in human Kelly cells at 250 nM after 6 to 48 hrs by immunoblot method. The class given is cell-based. (In general: In western blotting, separated proteins are transferred to a membrane and probed.)
Experiment [6] has the same target. Kind of experiment: Inhibition of STAT3 phosphorylation at Y705 in human CHLA20 cells at 250 nM after 6 to 48 hrs in presence of ABCB1 inhibitor tariquidar by immunoblot method. The class given is cell-based.
The target in experiment [7] is Protein cereblon (Homo sapiens) (UniProt Q96SW2). Kind of experiment: Displacement of Atto565-Lenalidomide from CRBN fused with DDB1deltaB (unknown origin) by fluorescence polarization assay. A general note: Fluorescence polarisation rises when a labelled molecule tumbles more slowly, as on binding a larger partner.
Experiment [8] addresses T1, ALK tyrosine kinase receptor (Homo sapiens, UniProt Q9UM73). Kind of experiment: Induction of ALK degradation in human Kelly cells at 100 nM after 8 hrs by immunoblot method. The class given is cell-based. A digest of the protocol: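 Kelly cells were treated with 100 nM compound for varying times and lysed at each time point. ALK levels were read by immunoblot.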

Experiment [9] concerns the target T1, ALK tyrosine kinase receptor. Kind of experiment: Induction of ALK degradation in human CHLA20 cells at 100 nM after 4 hrs in presence of ABCB1 inhibitor tariquidar by immunoblot method. The class given is cell-based. The gist of the method: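 CHLA20 cells were co-treated with 125 nM tariquidar, then treated with 100 nM compound over a time course. ALK was read by immunoblot.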

T1 sequence (Q9UM73 19-1620 limits assumed): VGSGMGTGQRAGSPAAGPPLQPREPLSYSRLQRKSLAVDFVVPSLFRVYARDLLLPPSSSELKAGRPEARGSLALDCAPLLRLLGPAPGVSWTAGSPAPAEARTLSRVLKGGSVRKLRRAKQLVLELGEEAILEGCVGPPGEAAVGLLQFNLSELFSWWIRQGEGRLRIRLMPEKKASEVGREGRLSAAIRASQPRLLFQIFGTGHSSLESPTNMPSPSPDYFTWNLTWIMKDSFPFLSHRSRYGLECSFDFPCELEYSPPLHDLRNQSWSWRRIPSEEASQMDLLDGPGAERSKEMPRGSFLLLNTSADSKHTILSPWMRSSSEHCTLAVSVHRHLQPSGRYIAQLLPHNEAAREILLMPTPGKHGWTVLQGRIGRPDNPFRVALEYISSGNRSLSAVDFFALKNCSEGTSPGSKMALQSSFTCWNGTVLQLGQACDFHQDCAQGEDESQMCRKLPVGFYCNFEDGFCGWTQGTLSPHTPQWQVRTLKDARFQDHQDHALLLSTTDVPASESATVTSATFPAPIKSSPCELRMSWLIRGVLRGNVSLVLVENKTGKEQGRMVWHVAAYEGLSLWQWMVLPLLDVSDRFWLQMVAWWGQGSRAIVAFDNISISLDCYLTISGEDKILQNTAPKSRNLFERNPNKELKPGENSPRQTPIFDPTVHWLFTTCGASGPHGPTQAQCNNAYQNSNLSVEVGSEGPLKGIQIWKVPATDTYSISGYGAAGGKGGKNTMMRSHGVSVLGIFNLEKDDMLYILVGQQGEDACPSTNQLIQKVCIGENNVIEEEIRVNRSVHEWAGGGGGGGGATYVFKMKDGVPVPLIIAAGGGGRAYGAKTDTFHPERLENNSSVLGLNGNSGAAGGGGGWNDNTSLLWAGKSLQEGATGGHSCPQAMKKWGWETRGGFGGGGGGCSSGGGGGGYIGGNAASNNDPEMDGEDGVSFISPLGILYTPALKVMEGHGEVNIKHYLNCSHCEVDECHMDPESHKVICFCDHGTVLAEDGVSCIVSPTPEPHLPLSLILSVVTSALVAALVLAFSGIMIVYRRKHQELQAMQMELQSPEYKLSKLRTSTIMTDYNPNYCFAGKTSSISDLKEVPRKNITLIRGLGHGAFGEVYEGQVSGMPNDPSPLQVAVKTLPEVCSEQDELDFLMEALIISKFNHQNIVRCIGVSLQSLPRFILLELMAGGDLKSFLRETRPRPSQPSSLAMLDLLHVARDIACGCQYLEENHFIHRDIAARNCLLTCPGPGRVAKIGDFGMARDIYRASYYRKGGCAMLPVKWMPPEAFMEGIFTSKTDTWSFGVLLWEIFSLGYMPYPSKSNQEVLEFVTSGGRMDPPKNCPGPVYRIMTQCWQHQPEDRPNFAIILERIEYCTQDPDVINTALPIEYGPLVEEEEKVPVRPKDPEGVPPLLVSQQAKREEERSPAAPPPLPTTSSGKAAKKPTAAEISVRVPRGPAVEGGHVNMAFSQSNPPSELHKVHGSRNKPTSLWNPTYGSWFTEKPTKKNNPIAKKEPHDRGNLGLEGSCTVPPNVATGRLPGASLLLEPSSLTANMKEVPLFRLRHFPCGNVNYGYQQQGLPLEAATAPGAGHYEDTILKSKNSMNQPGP
Sequence of Protein cereblon (Homo sapiens) (Q96SW2 whole entry, the tested form may be a part): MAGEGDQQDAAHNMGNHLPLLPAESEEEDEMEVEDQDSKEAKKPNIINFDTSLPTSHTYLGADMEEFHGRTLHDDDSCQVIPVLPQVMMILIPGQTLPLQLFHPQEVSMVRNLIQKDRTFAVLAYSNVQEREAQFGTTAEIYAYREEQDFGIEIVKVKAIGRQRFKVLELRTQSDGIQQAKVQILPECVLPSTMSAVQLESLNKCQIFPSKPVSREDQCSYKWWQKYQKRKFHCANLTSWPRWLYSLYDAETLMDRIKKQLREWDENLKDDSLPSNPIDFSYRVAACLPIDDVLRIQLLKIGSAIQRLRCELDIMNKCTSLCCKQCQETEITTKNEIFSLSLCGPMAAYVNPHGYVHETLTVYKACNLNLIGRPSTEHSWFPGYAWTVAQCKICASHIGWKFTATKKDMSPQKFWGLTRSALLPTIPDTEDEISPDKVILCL
Sequence of Signal transducer and activator of transcription 3 (Homo sapiens) (P40763 whole entry): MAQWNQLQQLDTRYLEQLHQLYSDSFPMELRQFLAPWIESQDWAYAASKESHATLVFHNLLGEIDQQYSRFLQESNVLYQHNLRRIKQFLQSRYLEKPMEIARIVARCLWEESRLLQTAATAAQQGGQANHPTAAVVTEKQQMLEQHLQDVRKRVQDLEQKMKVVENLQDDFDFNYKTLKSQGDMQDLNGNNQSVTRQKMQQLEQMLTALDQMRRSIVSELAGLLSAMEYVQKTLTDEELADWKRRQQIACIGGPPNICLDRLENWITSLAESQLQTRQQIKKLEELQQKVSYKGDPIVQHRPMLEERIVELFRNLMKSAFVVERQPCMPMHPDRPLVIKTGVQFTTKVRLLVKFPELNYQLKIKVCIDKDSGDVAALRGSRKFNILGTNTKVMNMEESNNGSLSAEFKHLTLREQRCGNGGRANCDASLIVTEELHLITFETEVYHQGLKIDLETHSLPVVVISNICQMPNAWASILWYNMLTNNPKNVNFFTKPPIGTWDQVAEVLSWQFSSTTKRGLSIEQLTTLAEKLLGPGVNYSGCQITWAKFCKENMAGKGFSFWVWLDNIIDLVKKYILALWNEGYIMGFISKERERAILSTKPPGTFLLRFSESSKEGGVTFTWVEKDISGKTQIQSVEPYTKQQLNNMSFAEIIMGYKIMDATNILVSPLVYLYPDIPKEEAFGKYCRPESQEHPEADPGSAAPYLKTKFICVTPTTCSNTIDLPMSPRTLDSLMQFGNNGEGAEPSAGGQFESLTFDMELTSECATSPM

As to `COc1cc(N2CCC(N3CCN(C)CC3)CC2)ccc1Nc1ncc(Cl)c(Nc2ccccc2S(=O)(=O)C(C)C)n1`, the result with SH-SY5Y [1], in the experiment on SH-SY5Y [2], in the experiment with KARPAS-299, in the experiment listed under Homo sapiens [3], with SU-DHL-1 and in the experiment with NCI-H3122 was Active. Moreover, the outcome in the experiment filed under Homo sapiens [4] was Active.

Turning to `Cc1cc(Nc2ncc(Cl)c(Nc3ccccc3S(=O)(=O)C(C)C)n2)c(OC(C)C)cc1C1CCNCC1`, the result with SH-SY5Y [1], in the experiment on SH-SY5Y [2], in the experiment on KARPAS-299, in the experiment filed under Homo sapiens [3], in the experiment with SU-DHL-1 and in the experiment on NCI-H3122 was Active. Also, the outcome in the experiment filed under Homo sapiens [4] was Active. Further, the inhibition result in [5] and in [6] was “inactive” each time.

In the case of `Cc1cc(Nc2ncc(Cl)c(Nc3ccccc3S(=O)(=O)C(C)C)n2)c(OC(C)C)cc1C1CCN(CCOCCOCCNC(=O)CNc2cccc3c2C(=O)N(C2CCCNC2=O)C3=O)CC1` (stereo unspecified), the result (with SH-SY5Y [1]; in the experiment listed under Homo sapiens [3]; in experiment [8]; in experiment [9]) was Active. Besides, the outcome with SH-SY5Y [2], with KARPAS-299, in the experiment on SU-DHL-1, with NCI-H3122 and in the experiment listed under Homo sapiens [4] was inactive. Besides, the inhibition entry in [7] is “inactive”.

As to `COc1cc(N2CCN(CCOCCOCCNC(=O)CNc3cccc4c3C(=O)N(C3CCCNC3=O)C4=O)CC2)ccc1Nc1ncc(Cl)c(Nc2ccccc2S(=O)(=O)C(C)C)n1` (stereo unspecified), the outcome (in the experiment with SH-SY5Y [1]; in the experiment filed under Homo sapiens [3]; in experiment [8]; in experiment [9]) was Active. Further, the result in the experiment on SH-SY5Y [2], in the experiment with KARPAS-299, in the experiment on SU-DHL-1, with NCI-H3122 and in the experiment filed under Homo sapiens [4] was inactive. For the same compound, the inhibition entry in experiment [7] is “inactive”.
